The structures appear in SMILES notation. Activity calls are given as the source filed them.

Data set [1] relates to Mus musculus. The data set is described as follows: Anticonvulsant activity in mouse assessed as protection against maximal electroshock-induced seizures at 100 mg/kg, ip. It is filed as functional, organism-based. Summed up:
(§1)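 Mice dosed ip; maximal seizures induced by auricular electroshock (25 mA, 500 V, 50 Hz, 0.2 s). Endpoint: hind-limb tonic extension; animals without it scored protected. Read-out is number protected over number tested.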

The test system of data set [2] is Mus musculus. Kind of data set: Toxicity in mouse at 100 mg/kg, ip measured during maximal electroshock seizure test. In kind it is organism-based. As to conditions: in vivo.
Data set [3] has as its system Mus musculus. The data set is described as follows: Toxicity in mouse at 60 mg/kg, ip measured during maximal electroshock seizure test. It is filed as organism-based. As to conditions: in vivo. (In general: In the maximal electroshock model the usual endpoint is tonic extension of the hind limbs.)
In data set [4] the test system is Mus musculus. The data set is described as follows: Anticonvulsant activity in ip dosed mouse assessed as protection against maximal electroshock-induced seizures. In kind it is functional. Summed up:
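Mice were dosed ip. Maximal seizures were induced by auricular electrodes (25 mA, 500 V, 50 Hz, 0.2 s). Absence of hind-limb tonic extension counted as protection. […] Motor impairment was scored on a 10 rpm rotarod, giving TD50 the same way.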

Data set [5] in a line: Neurotoxicity in ip dosed mouse assessed as motor impairment measured for one min by rotarod test. In kind it is toxicity, organism-based. As to conditions: in vivo. Summed up: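 Mice trained on an accelerating rotarod, then tested at least 24 h later after ip pretreatment, on a rod turning at 10 rpm. Neurotoxicity was scored as failure to stay on the rod for one minute. Read-out is mice impaired over mice tested.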
(In the rotarod test animals must keep their balance on a rotating rod.)

Data set [6] can be described thus: Protection index, ratio of TD50 for neurotoxicity in ip dosed mouse by rotarod test to ED50 for anticonvulsant activity in mouse by maximal electroshock seizure test. It is filed as toxicity, organism-based. The following applies: in vivo, read-out: Ratio TD50/ED50.
The subject of data set [7] is Mus musculus. The data set is described as follows: Anticonvulsant activity in mouse assessed as current strength required to induce tonic hind-limb extension in 50% of the animals at 20 mg/kg, ip by maximal electroshock seizure threshold test (reference value: 6.05 to 8.13 mA). It is filed as functional.
For data set [8], the system named is Mus musculus. Kind of data set: Anticonvulsant activity in mouse assessed as increase in electroconvulsive threshold at 20 mg/kg, ip by maximal electroshock seizure threshold test relative to control. It is filed as functional.
In data set [9] the test system is Mus musculus. Kind of data set: Anticonvulsant activity in mouse assessed as protection against subcutaneous pentylenetetrazole-induced seizures by measuring latency time of tonic seizures at 80 mg/kg, ip measured for 30 mins post pentylenetetrazole challenge at 0.5 hrs after compound dosing (reference value: 562.8 to 614.9 secs). In kind it is functional.
For data set [10], the system named is Mus musculus. The data set is described as follows: Anticonvulsant activity in mouse assessed as protection against subcutaneous pentylenetetrazole-induced seizures at 80 mg/kg, ip measured for 30 mins post pentylenetetrazole challenge at 0.5 hrs after compound dosing relative to control. It is filed as functional.
Data set [11] deals with Mus musculus. Kind of data set: Analgesic activity in mouse assessed as decrease in time of paw licking during phase 1 at 33 mg/kg, ip measured for 5 mins by formalin test relative to control. In kind it is functional. Also on record: scale not given: the % may be the effect or the level left. In a few lines: (§2)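 Formalin test in mice: 20 μL of 5% formalin injected intraplantarly into the right hind paw. Each mouse was observed alone in a glass beaker for 30 min. Time (s) spent licking or biting the injected paw was recorded at 0–5 min (acute phase) and 15–30 min (inflammatory phase).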

Data set [12] has as its system Mus musculus. Kind of data set: Analgesic activity in mouse assessed as decrease in time of paw licking during phase 2 at 33 mg/kg, ip measured for 15 to 30 mins by formalin test relative to control. Also on record: scale not given: the % may be the effect or the level left. It is filed as functional. In a few lines: as §2
For data set [13], the system named is Mus musculus. Kind of data set: Toxicity in mouse assessed as effect on spontaneous activity at 33 mg/kg, ip measured for 30 mins by photoresistor actometer relative to control. It is filed as organism-based. As to conditions: in vivo, 0.5 h. In a few lines: (§3)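 Mice dosed ip; locomotor activity by photoresistor actometers counting light-beam interruptions. Each mouse was habituated 30 min in a cage, then crossings were counted over a 30 min session. Data are mean ± SEM and % change vs control; unpaired t test.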

For data set [14], the system named is Mus musculus. The data set is described as follows: Neurotoxicity in mouse assessed as motor impairment by measuring time of escaping from chimney at 33 mg/kg, ip measured for 60 secs (reference value: 8.87 +/- 1.79 secs). It is filed as toxicity, organism-based. The following applies: in vivo, 1 min. Summed up: (§4)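 Mice dosed ip; trained, selected animals placed in a horizontal tube 25 cm long and 2.5 cm in diameter, then tube reversed so mice must climb out backward. Read-outs: escape time (s) ± SEM and % animals losing coordination versus control. Unpaired t test.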

Data set [15] has as its system Mus musculus. Kind of data set: Neurotoxicity in mouse assessed as motor impairment by measuring loss of coordination at 33 mg/kg, ip measured for 60 secs by chimney test relative to control. It is filed as toxicity, organism-based. As to conditions: in vivo, 1 min. In a few lines:
as §4

The subject of data set [16] is Mus musculus. The data set is described as follows: Anticonvulsant activity in mouse assessed as protection against maximal electroshock-induced seizures at 10 mg/kg, ip. In kind it is functional, organism-based. In a few lines: as §1
The test system of data set [17] is Mus musculus. Kind of data set: Toxicity in mouse at 10 mg/kg, ip measured during maximal electroshock seizure test. The following applies: in vivo. It is filed as organism-based.
Data set [18] has as its system Mus musculus. Kind of data set: Anticonvulsant activity in mouse assessed as protection against subcutaneous pentylenetetrazole-induced seizures by measuring latency time of tonic seizures at 100 mg/kg, ip measured for 30 mins post pentylenetetrazole challenge at 0.5 hrs after compound dosing (reference value: 562.8 to 614.9 secs). It is filed as functional.
Data set [19] has as its system Mus musculus. The data set is described as follows: Anticonvulsant activity in mouse assessed as protection against subcutaneous pentylenetetrazole-induced seizures by measuring latency time of tonic seizures at 30 mg/kg, ip measured for 30 mins post pentylenetetrazole challenge at 0.5 hrs after compound dosing (reference value: 562.8 to 614.9 secs). It is filed as functional.

In data set [20] the test system is Mus musculus. The data set is described as follows: Anticonvulsant activity in mouse assessed as protection against subcutaneous pentylenetetrazole-induced seizures at 100 mg/kg, ip measured for 30 mins post pentylenetetrazole challenge at 0.5 hrs after compound dosing relative to control. It is filed as functional.
Data set [21] relates to Mus musculus. Kind of data set: Anticonvulsant activity in mouse assessed as protection against subcutaneous pentylenetetrazole-induced seizures at 30 mg/kg, ip measured for 30 mins post pentylenetetrazole challenge at 0.5 hrs after compound dosing relative to control. It is filed as functional.
The subject of data set [22] is Mus musculus. Kind of data set: Analgesic activity in mouse assessed as decrease in time of paw licking during phase 1 at 32 mg/kg, ip measured for 5 mins by formalin test relative to control. The arrangement: scale not given: the % may be the effect or the level left. It is filed as functional. In a few lines:
as §2

Data set [23] concerns Mus musculus. Kind of data set: Analgesic activity in mouse assessed as decrease in time of paw licking during phase 2 at 32 mg/kg, ip measured for 15 to 30 mins by formalin test relative to control. It is filed as functional. Also on record: scale not given: the % may be the effect or the level left. Summed up:
as §2

The test system of data set [24] is Mus musculus. Kind of data set: Toxicity in mouse assessed as effect on spontaneous activity at 32 mg/kg, ip measured for 30 mins by photoresistor actometer relative to control. In kind it is organism-based. The following applies: in vivo, 0.5 h. Summed up:
as §3

The subject of data set [25] is Mus musculus. The data set is described as follows: Neurotoxicity in mouse assessed as motor impairment by measuring time of escaping from chimney at 32 mg/kg, ip measured for 60 secs (reference value: 8.87 +/- 1.79 secs). In kind it is toxicity, organism-based. The following applies: in vivo, 1 min. In a few lines:
as §4

Data set [26] concerns Mus musculus. The data set is described as follows: Neurotoxicity in mouse assessed as motor impairment by measuring loss of coordination at 32 mg/kg, ip measured for 60 secs by chimney test relative to control. It is filed as toxicity, organism-based. The following applies: in vivo, 1 min. In a few lines:
as §4

Data set [27] relates to HepG2. Kind of data set: Cytotoxicity against human HepG2 cells assessed as effect on cell viability at 10 to 250 uM after 24 hrs by MTT assay. The following applies: hepg2, 24 h. It is filed as cell-based. In a few lines: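 HepG2 cells grown in MEM with 10% FBS (37 °C, 5% CO2) and seeded at 1 × 10^4. After overnight culture, exposed to 10–250 μM for 24 h. MTT for 3 h, formazan dissolved, OD 570 nm. Viability is % of control ± SEM from three independent experiments.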

Data set [28] deals with HepG2. Kind of data set: Cytotoxicity against human HepG2 cells assessed as effect on cell viability at 10 to 250 uM after 24 hrs by neutral red assay. In kind it is cell-based. The following applies: hepg2, 24 h. Summed up:
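HepG2 cells seeded at 5 × 10^4 per well, then after 24 h given medium with 10–250 μM for 24 h. Viability by neutral red staining, OD 570 nm. Results are % of control ± SEM, three independent experiments.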

Data set [29] is described as follows: Cytotoxicity against mouse CRL-2541 cells assessed as effect on cell viability at 10 to 250 uM after 24 hrs by MTT assay. In kind it is cell-based.

Broadly, the ED50 is the midpoint of the dose-response relation. What is called TD50 is the dose at which the toxic effect under study appears in half of the subjects. For the compound `Cc1cccc(OCCOCCN[C@H]2CCCC[C@@H]2O)c1C` (racemic), the result with Mus musculus [1] was Active. Also, the Activity result in the data set with Mus musculus [2] is “Non-Toxic”; in the data set with Mus musculus [3] it was “Non-Toxic”; in the data set with Mus musculus [7], 7.01 mA; in the data set with Mus musculus [10], 2.05%; with Mus musculus [11] it was 25.47%; in the data set on Mus musculus [12], 70.13%. Moreover, the Activity in the data set with Mus musculus [13] stood at 3.42%; with Mus musculus [15], 0%. In addition, in the data set with Mus musculus [4], the ED50 came to 32.9 mg/kg. The TD50 at 1 min in data set [5] is 47.4 mg/kg. In addition, the selectivity ratio in data set [6] was determined as 1.44. In addition, in the data set with Mus musculus [8], the result was inactive. The Time was 596 s in the data set with Mus musculus [9] and 4.13 s in the data set on Mus musculus [14].
For the compound `Cc1ccc(OCCN[C@H]2CCCC[C@@H]2O)c(C)c1` (racemic), the result in the data set with Mus musculus [1] was Active. The result in the data set on Mus musculus [16] was inactive. For the same compound, the Activity result is reported as “Non-Toxic” in the data set with Mus musculus [2]; “Toxic” with Mus musculus [17]; 9.33 mA with Mus musculus [7]; 23.9% in the data set with Mus musculus [8]; 57.71% in the data set with Mus musculus [20]; 2.42% in the data set with Mus musculus [21]. Also, the Activity was 18.55% in the data set with Mus musculus [22]; 46.16% in the data set on Mus musculus [23]; 8.2% in the data set with Mus musculus [24]; 0% in the data set with Mus musculus [26]; “Non-Toxic” in the data set with HepG2 [27]; “Non-Toxic” with HepG2 [28]. In data set [29], the Activity result is listed as “Non-Toxic”. In addition, in the data set with Mus musculus [4], the ED50 came out at 31.8 mg/kg. Moreover, in data set [5], the TD50 at 1 min came out at 76.8 mg/kg. Besides, in data set [6], the selectivity ratio came out at 2.41. The Time with Mus musculus [18] amounted to 921 s; in the data set with Mus musculus [19] it was 576.4 s; in the data set on Mus musculus [25] it was 4.75 s.

(Values after ChEMBL document CHEMBL4261484, “Design, synthesis and anticonvulsant-analgesic activity of new N-[(phenoxy)alkyl]- and N-[(phenoxy)ethoxyethyl]aminoalkanols” (Medchemcomm, 2017).)
